Data as given in ChEMBL document CHEMBL4043284, “The Synthesized Plant Metabolite 3,4,5-Tri-O-Galloylquinic Acid Methyl Ester Inhibits Calcium Oxalate Crystal Growth in a Drosophila Model, Downregulates Renal Cell Surface Annexin A1 Expression, and Decreases Crystal Adhesion to Cells” (J Med Chem, 2018).
Calls of active or inactive are those of the source. No cut-off for these calls is given here.

Legend:
[1] = Effect on total AxA1 expression in MDCK1 cells at 50 uM after 3 hrs by Western blot method; format: ADME, cell-based, Canis lupus familiaris; settings: dog, mdck1, 3 h
Outline: (§1)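 MDCKI cells seeded at 5×10^5 per well and treated with 50 μM for 3 h. Cytosolic fraction extracted with PIPES/EDTA/0.02% digitonin buffer for 10 min at 4°C. Membrane fraction taken from the pellet in SDS/Tris pH 6.8 buffer. Whole lysate prepared separately. 30 μg protein per lane on 7.5% gel; blots probed for annexin A1, HSP90 and α-enolase, with β-actin as loading control. Bands read by ECL densitometry. Mean ± SEM, n=3.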

[2] = Effect on total HSP90 expression in MDCK1 cells at 50 uM after 3 hrs by Western blot method; format: ADME, cell-based, Canis lupus familiaris; settings: dog, mdck1, 3 h; outline: as §1
[3] = system: Drosophila melanogaster; experiment: Inhibition of calcium oxalate crystallization in Oregon R Drosophila melanogaster malpighian tubule model at 100 uM preincubated with test compound alone for 20 mins followed by addition of calcium oxalate along with test compound measured after 1 hr by DIC microscopy; format: functional
Outline: (§2)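 Malpighian tubules dissected from wild-type Oregon R female flies. Tubules preincubated in iPBS with 100 μM for 20 min, then given 100 μM plus Na-oxalate for 1 h, with solutions renewed every 15 min. Controls received oxalate alone. The first 600 μm of anterior tubule imaged by DIC birefringence. Crystal number and area measured with ImageJ. n=12 per group; means ± SE.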

[4] = Inhibition of AxA1 expression in MDCK1 cell surface at 50 uM after 3 hrs by laser scanning confocal microscopic method relative to control; format: functional; settings: Canis lupus familiaris, MDCK1, 3 h
Outline: (§3)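 MDCKI cells grown overnight on collagen-coated chamber slides and treated ± 50 μM for 3 h. Fixed in 4% paraformaldehyde. Intracellular staining done with 0.2% Triton permeabilization; surface staining done without permeabilization. Rabbit anti-annexin A1 applied overnight at 4°C, then Alexa Fluor 488 anti-rabbit secondary. Nuclei counterstained with TOTO-3. Imaged by confocal microscopy, 63× oil objective.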

[5] = system: MDCK1; experiment: Downregulation of alpha-enolase expression in membrane fractions of MDCK1 cells at 50 uM after 3 hrs by Western blot method; format: functional, cell-based; settings: Canis lupus familiaris; outline: as §1
[6] = system: MDCK1; experiment: Downregulation of AxA1 expression in membrane fractions of MDCK1 cells at 50 uM after 3 hrs by Western blot method; format: functional, cell-based; settings: Canis lupus familiaris; outline: as §1
[7] = system: Drosophila melanogaster; experiment: Inhibition of total calcium oxalate crystal area in Oregon R Drosophila melanogaster malpighian tubule model at 100 uM preincubated with test compound alone for 20 mins followed by addition of calcium oxalate along with test compound measured after 1 hr by DIC microscopy; format: functional; outline: as §2
[8] = system: Drosophila melanogaster; experiment: Inhibition of calcium oxalate crystal size in Oregon R Drosophila melanogaster malpighian tubule model at 100 uM preincubated with test compound alone for 20 mins followed by addition of calcium oxalate along with test compound measured after 1 hr by DIC microscopy; format: functional; outline: as §2
[9] = Antioxidant activity assessed as DPPH radical scavenging activity incubated in dark for 20 mins; format: functional
Outline: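 Compound stock 1 mM in DMSO; 2–20 μL portions made up to 40 μL with DMSO and added to 1.96 mL of 0.1 mM DPPH. Held at RT for 20 min in the dark, then absorbance read at 517 nm. DPPH alone served as control. % radical scavenging = (control − test)/control × 100.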

[10] = Inhibition of cell surface associated calcium oxalate monohydrate crystal levels in MDCK1 cells preincubated for 3 to 6 hrs followed by calcium oxalate monohydrate crystal addition measured after 30 mins by phase contrast microscopy relative to control; format: functional, Canis lupus familiaris
Outline: (§4)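 MDCKI cells seeded at 5×10^5 per well and cultured for 24 h. Pretreated at 0–50 μM for 3 h (concentration series), or at 25 or 50 μM for 1, 3 or 6 h (time course). Cells then washed and exposed to COM crystals (100 μg/mL) for 30 min, followed by five washes with plain medium. Adherent crystals counted by phase-contrast microscopy in 15 random high-power fields, ×400.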

[11] = system: MDCK1; experiment: Upregulation of alpha-enolase expression in cytosolic fractions of MDCK1 cells at 50 uM after 3 hrs by Western blot method; format: functional, cell-based; settings: Canis lupus familiaris; outline: as §1
[12] = system: MDCK1; experiment: Downregulation of HSP90 expression in membrane fractions of MDCK1 cells at 50 uM after 3 hrs by Western blot method; format: functional, cell-based; settings: Canis lupus familiaris; outline: as §1
[13] = Cytotoxicity against MDCK1 cells assessed as decrease in cell viability up to 155 +/- 4 uM after 24 hrs by MTT assay; format: cell-based, Canis lupus familiaris; settings: dog, mdck1, 24 h
[14] = system: MDCK1; experiment: Increase in intracellular AxA1 expression in MDCK1 cells at 50 uM after 3 hrs by laser scanning confocal microscopic method; format: functional, cell-based; settings: Canis lupus familiaris; outline: as §3
[15] = system: MDCK1; experiment: Upregulation of AxA1 expression in cytosolic fractions of MDCK1 cells at 50 uM after 3 hrs by Western blot method; format: functional, cell-based; settings: Canis lupus familiaris; outline: as §1
[16] = Effect on total alpha-enolase expression in MDCK1 cells at 50 uM after 3 hrs by Western blot method; format: ADME, cell-based, Canis lupus familiaris; settings: dog, mdck1, 3 h; outline: as §1
[17] = system: MDCK1; experiment: Inhibition of calcium oxalate monohydrate crystal binding to MDCK1 cell surface preincubated for 3 hrs followed by calcium oxalate monohydrate crystal addition measured after 30 mins by phase contrast microscopy; format: functional, cell-based; settings: Canis lupus familiaris; outline: as §4
[18] = system: MDCK1; experiment: Upregulation of HSP90 expression in cytosolic fractions of MDCK1 cells at 50 uM after 3 hrs by Western blot method; format: functional, cell-based; settings: Canis lupus familiaris; outline: as §1
[19] = Cytotoxicity against MDCK1 cells assessed as decrease in cell viability after 24 hrs by MTT assay; format: cell-based; settings: Canis lupus familiaris, MDCK1, 24 h
Outline: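 MDCKI cells seeded at 1×10^4 per well, exposed 24 h to 0, 5, 10, 25, 50 μM (in DMSO/PBS). MTT (5 mg/mL working solution) added for 3 h at 37°C, then stop solution; OD read at 570 nm. Viability expressed as percent of untreated control after blank subtraction; IC50 reported. Means ± S.D. of three independent experiments.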

[20] = system: MDCK1; experiment: Inhibition of calcium oxalate monohydrate crystal binding to MDCK1 cell surface at 10 uM preincubated for 3 hrs followed by calcium oxalate monohydrate crystal addition measured after 30 mins by phase contrast microscopy; format: functional, cell-based; settings: Canis lupus familiaris
Outline: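 MDCKI cells (5×10^5 per well) cultured 24 h in complete medium, pretreated 3 h with 0, 1 or 10 μM, washed with PBS, then exposed 30 min to COM crystals (100 μg/mL medium). Unbound crystals removed by five washes with plain DMEM. Adherent crystals counted by phase-contrast microscopy in 15 random high-power fields per well.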

COC(=O)[C@]1(O)C[C@@H](OC(=O)c2cc(O)c(O)c(O)c2)[C@@H](OC(=O)c2cc(O)c(O)c(O)c2)[C@H](OC(=O)c2cc(O)c(O)c(O)c2)C1
Activity [1]: Non-Toxic | Activity [2]: Non-Toxic | inhibition [3]: Active | inhibition at 50 µM [4]: 50% | Activity [5]: Active | Activity [6]: Active | inhibition [7]: Active | inhibition [8]: Active | EC50 [9]: 11 µM | inhibition (INH) [10]: 50% | Activity [11]: Active | Activity [12]: Active | Activity [13]: Non-Toxic | Activity [14]: Active | Activity [15]: Active | Activity [16]: Non-Toxic | inhibition [17]: Dose-dependent effect | Activity [18]: Active

COC(=O)[C@]1(O)C[C@@H](O)[C@@H](O)[C@H](O)C1
IC50 [19]: 120 µM | Activity [9]: inactive

O=C1O[C@H]([C@@H](O)CO)C(O)=C1O [ASCORBIC ACID]
EC50 [9]: 45 µM

O=C(O)c1cc(O)c(O)c(O)c1 [GALLIC ACID]
inhibition [20]: Active | IC50 [19]: 34 µM | EC50 [9]: 3 µM
